According to ChEMBL document CHEMBL3414458, “Discovery of novel 2,5-dioxoimidazolidine-based P2X(7) receptor antagonists as constrained analogues of KN62” (J Med Chem, 2015):
Activity calls are given as the source filed them. The calls are words filed in the database; no cut-off is given here.

How the values were obtained:
[1] = target: T1, P2X purinoceptor 1 (Mus musculus) (UniProt P51576); assay: Antagonist activity at recombinant mouse P2X1 receptor overexpressed in Xenopus oocytes assessed as inhibition of ATP-induced ion current at 10 uM preincubated for 20 mins followed by ATP induction by two-electrode voltage clamping method relative to control; assay type: cell-based
T1 sequence (whole entry): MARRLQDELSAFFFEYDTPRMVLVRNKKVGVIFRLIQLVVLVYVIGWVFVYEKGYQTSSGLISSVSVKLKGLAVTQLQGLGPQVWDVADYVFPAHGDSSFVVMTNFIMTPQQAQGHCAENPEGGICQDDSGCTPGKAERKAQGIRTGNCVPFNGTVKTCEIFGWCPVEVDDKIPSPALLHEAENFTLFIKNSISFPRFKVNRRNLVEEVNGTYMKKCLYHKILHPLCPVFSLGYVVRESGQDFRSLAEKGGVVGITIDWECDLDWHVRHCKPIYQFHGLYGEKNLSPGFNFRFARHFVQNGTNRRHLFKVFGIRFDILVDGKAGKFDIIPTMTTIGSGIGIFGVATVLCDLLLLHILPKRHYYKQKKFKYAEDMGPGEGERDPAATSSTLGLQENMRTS
Method in brief: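 Two-electrode voltage clamp on Xenopus oocytes expressing the receptor after cRNA microinjection. Current was evoked by 2 µM ATP, with test compound at 10 µM.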

Mus musculus [2] = assay: Downregulation of COX-2 expression in ankle tissue of CII-induced DBA/1J mouse arthritic model at 25 to 50 mg/kg, ip measured 10 days post second CII booster by immunoblot analysis; assay type: functional, organism-based
Mus musculus [3] = assay: Antiarthritic activity in CII-induced DBA/1J mouse arthritic model assessed as decrease in periarticular erosion at 50 mg/kg, ip measured 10 days post second CII booster by Hematoxylin and eosin staining relative to CII-treated control; assay type: functional, organism-based; set-up: dose 50 mg/kg
Method in brief: (§1)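 Mouse type II collagen-induced arthritis; 50 mg/kg dosed by injection. Ankle histology was scored as cumulative arthritis injury scores against the vehicle-treated CII group.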

[4] = target: T2, P2X purinoceptor 3 (Homo sapiens) (UniProt P56373); assay: Antagonist activity at recombinant human P2X3 receptor overexpressed in Xenopus oocytes assessed as inhibition of ATP-induced ion current at 10 uM preincubated for 20 mins followed by ATP induction by two-electrode voltage clamping method relative to control; assay type: cell-based
T2 sequence (whole entry): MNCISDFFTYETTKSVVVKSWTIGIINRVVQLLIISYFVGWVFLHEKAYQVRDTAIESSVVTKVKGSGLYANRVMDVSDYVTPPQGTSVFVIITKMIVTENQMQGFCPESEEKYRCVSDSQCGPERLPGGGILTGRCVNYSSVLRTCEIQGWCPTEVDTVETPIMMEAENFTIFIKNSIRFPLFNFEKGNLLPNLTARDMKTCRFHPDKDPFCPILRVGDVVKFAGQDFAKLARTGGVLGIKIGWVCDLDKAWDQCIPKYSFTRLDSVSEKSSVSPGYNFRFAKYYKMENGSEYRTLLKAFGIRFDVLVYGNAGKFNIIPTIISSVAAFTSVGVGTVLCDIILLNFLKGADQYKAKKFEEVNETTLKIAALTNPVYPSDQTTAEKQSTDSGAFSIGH
Method in brief: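 Xenopus oocytes were microinjected with capped cRNA for human P2X3. Two-electrode voltage clamp recorded ion current evoked by 2 µM ATP. Test compound at 10 µM was scored as percent reduction of the ATP-induced current.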

Mus musculus [5] = assay: Antiarthritic activity in CII-induced DBA/1J mouse arthritic model assessed as decrease in abcess formation at 50 mg/kg, ip measured 10 days post second CII booster by Hematoxylin and eosin staining relative to CII-treated control; assay type: functional, organism-based; set-up: dose 50 mg/kg; method in brief: as §1
[6] = target: T3, P2X purinoceptor 7 (Homo sapiens) (UniProt Q99572); assay: Competitive antagonist activity at recombinant human P2X7 receptor expressed in HEK293 cells assessed as inhibition of BzATP-induced intracellular ethidium bromide uptake at 0.1 to 1 uM after 2 hrs by fluorescence assay in presence of BzATP; assay type: cell-based
T3 sequence (whole entry): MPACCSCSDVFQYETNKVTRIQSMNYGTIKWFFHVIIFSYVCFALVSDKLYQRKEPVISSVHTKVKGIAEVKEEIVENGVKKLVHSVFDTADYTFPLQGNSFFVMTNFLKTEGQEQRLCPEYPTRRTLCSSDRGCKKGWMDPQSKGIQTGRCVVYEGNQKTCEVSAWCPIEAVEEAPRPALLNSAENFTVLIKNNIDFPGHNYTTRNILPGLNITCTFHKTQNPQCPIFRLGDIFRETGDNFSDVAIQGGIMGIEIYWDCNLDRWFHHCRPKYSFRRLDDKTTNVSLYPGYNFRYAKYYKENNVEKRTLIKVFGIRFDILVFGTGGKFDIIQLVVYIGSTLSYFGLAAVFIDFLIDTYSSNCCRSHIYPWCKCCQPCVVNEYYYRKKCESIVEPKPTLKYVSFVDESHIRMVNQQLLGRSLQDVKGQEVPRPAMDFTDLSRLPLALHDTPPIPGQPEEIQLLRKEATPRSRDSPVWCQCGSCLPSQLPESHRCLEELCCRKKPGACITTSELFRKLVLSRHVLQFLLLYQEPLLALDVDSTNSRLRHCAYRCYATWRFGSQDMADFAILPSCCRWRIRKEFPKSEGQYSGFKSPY
Method in brief: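 HEK293 cells stably expressing recombinant human P2X7 were stimulated with BzATP, and ethidium ion accumulation was read as the measure of pore activity.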

Mus musculus [7] = assay: Downregulation of iNOS expression in ankle tissue of CII-induced DBA/1J mouse arthritic model at 25 to 50 mg/kg, ip measured 10 days post second CII booster by immunoblot analysis; assay type: functional, organism-based

Structure (SMILES): O=C1NC(=O)N(C2CCN(C(=O)c3ccc(Cl)c(C(F)(F)F)c3)CC2)C1Cc1ccc(OS(=O)(=O)c2cccc3cnccc23)cc1 (racemic)
- inhibition [1]: 16%
- Activity (Mus musculus [2]): Active
- Activity (Mus musculus [3]): Active
- inhibition [4]: 5.05%
- Activity (Mus musculus [5]): Active
- inhibition [6]: Active
- Activity (Mus musculus [7]): Active
